For 4 compounds, IC50 results are on record in ChEMBL document CHEMBL1155708, “Isoaurostatin, a novel topoisomerase inhibitor produced by Thermomonospora alba” (J Nat Prod, 2001).

The target in assay [1] is T1, Type II restriction enzyme HindIII (Haemophilus influenzae (strain ATCC 51907 / DSM 11121 / KW20 / Rd), UniProt P43870).
T1 sequence (P43870 whole entry): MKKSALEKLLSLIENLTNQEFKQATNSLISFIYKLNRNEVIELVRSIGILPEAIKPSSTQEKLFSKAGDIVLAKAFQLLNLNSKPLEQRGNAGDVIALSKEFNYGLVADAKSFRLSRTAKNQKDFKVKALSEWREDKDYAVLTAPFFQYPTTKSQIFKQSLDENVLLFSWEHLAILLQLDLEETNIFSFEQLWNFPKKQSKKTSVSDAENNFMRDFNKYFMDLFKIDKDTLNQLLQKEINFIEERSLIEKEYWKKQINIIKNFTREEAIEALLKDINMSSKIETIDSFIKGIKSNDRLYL
In words: Inhibition of Haemophilus influenzae Hind 3 assessed as undigested supercoiled pBR322 DNA concentration. In outline: (§1)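 Restriction enzyme or nuclease activity followed as the remaining undigested supercoiled pBR322 DNA (or RNA) after reaction.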

The target of assay [2] is Telomerase reverse transcriptase (Homo sapiens, UniProt O14746). In words: Inhibition of telomerase from human COLO201 cell.
Chain of Telomerase reverse transcriptase (O14746 whole entry): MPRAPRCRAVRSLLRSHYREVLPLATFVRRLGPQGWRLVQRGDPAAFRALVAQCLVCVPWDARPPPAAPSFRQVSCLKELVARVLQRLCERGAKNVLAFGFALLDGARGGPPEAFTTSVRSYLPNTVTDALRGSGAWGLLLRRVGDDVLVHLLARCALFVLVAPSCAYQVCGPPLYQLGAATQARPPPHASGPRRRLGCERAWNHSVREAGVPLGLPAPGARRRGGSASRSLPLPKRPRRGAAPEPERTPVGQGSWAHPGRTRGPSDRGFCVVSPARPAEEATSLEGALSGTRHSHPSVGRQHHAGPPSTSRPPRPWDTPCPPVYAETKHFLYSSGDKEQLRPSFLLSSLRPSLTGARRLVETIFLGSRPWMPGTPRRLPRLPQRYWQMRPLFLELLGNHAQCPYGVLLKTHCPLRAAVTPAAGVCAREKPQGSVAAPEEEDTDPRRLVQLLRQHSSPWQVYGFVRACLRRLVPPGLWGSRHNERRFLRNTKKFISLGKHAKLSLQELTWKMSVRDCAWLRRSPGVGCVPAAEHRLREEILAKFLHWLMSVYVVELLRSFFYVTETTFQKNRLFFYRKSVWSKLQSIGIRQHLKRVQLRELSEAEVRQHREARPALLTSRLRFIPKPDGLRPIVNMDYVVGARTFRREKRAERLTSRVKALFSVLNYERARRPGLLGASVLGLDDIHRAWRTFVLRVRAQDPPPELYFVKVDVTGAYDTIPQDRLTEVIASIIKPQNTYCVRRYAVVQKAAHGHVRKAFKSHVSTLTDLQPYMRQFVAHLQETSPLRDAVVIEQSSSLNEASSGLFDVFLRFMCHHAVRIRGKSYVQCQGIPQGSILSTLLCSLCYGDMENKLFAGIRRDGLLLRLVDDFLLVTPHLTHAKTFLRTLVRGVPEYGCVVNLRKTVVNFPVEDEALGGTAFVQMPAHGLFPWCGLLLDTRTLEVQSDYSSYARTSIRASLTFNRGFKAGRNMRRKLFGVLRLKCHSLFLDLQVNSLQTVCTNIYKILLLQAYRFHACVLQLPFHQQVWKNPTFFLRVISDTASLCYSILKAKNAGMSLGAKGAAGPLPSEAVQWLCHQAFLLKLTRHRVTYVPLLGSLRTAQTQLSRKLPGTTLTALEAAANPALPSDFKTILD
The target in assay [3] is T2, Type II restriction enzyme ScaI (Streptomyces caespitosus, UniProt O52691).
T2 sequence (O52691 whole entry): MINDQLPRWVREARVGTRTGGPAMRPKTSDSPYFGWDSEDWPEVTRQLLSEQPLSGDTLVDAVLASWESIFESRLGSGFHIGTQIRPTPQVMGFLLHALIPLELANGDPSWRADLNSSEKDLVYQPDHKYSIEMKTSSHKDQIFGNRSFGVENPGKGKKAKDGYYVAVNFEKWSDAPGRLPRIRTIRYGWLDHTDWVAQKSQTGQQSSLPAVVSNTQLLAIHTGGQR
In words: Inhibition of Streptomyces caespitosus Sca 1 assessed as undigested supercoiled pBR322 DNA concentration. In outline: as §1

Another assay addresses T3, DNA ligase (Enterobacteria phage T4, UniProt P00970).
T3 sequence (P00970 whole entry): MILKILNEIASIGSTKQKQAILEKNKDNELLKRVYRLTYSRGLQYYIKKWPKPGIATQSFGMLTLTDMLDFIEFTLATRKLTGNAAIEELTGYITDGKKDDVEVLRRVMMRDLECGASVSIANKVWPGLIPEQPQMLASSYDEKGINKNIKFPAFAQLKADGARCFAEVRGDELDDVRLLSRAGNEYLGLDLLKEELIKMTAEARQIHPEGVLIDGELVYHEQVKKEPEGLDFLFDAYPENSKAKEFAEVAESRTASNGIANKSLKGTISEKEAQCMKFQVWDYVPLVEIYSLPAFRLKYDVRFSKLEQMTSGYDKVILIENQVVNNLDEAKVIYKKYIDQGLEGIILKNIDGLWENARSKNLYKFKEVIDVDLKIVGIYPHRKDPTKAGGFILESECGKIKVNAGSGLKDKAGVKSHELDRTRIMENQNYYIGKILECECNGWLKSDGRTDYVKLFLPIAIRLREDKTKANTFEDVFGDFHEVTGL
In words: Inhibition of T4 ligase from bacteriophage infected Escherichia coli assessed as ligation of supercoiled pBR322 DNA. Further details: species or system Tequatrovirus T4.

Assay [4] is described as follows: Inhibition of wheat germ topoisomerase 1 assessed as conversion of supercoiled pBR322 DNA to relaxed form. More on the design: species or system Triticum aestivum.
A further assay deals with T4, DNA topoisomerase 1 (Mus musculus, UniProt Q04750).
T4 sequence (Q04750 whole entry): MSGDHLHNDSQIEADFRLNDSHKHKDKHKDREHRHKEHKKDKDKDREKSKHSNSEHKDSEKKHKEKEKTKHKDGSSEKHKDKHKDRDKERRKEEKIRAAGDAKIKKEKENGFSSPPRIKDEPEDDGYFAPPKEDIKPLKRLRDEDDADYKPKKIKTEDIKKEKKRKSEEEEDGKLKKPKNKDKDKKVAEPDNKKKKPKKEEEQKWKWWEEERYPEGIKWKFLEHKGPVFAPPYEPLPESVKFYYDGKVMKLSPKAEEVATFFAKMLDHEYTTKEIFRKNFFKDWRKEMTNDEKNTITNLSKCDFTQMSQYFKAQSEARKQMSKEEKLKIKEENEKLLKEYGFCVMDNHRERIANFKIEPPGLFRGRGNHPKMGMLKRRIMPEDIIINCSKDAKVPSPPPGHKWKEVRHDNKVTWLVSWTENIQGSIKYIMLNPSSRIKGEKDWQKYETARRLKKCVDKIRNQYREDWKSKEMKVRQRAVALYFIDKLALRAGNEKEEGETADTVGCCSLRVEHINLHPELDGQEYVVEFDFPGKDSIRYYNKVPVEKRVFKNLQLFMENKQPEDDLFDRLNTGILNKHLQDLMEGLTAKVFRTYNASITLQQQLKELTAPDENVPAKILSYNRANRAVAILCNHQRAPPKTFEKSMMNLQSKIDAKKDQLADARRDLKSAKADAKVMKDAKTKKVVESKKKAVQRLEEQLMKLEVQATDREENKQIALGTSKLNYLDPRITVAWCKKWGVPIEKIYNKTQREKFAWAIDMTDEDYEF
In words: Inhibition topoisomerase 1 in mouse NIH/3T3 cells assessed as conversion of supercoiled pBR322 DNA to relaxed form. Format: cell-based, NIH3T3. In outline:
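Enzyme source: Vero or NIH3T3 cells cultured 5 days, washed in PBS and pelleted (1 × 10^6 cells). Lysed 30 min on ice in 200 µL buffer (10 mM Tris-HCl pH 7.5, MgCl2, EGTA, AEBSF, β-mercaptoethanol, 0.5% CHAPS, 10% glycerin); the cleared supernatant relaxed supercoiled pBR322. Gel densitometry; IC50 is the amount halving activity.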

On to `CC[C@@]1(O)C(=O)OCc2c1cc1n(c2=O)Cc2cc3ccccc3nc2-1` [CAMPTOTHECIN], for which the IC50 (as a rule, the concentration at which inhibition is half-maximal) in assay [1] was above 300 µM; in assay [2], above 300 µM; in assay [3] it was above 300 µM; at DNA ligase it was above 300 µM; in assay [4] it was 3 µM; on DNA topoisomerase 1, 12 µM.

Consider `COc1cccc2c1C(=O)c1c(O)c3c(c(O)c1C2=O)C[C@@](O)(C(=O)CO)C[C@@H]3O[C@H]1C[C@H](N)[C@H](O)[C@H](C)O1` [DOXORUBICIN], for which the IC50 was 96 µM in assay [1]; 73 µM in assay [2]; 25 µM in assay [3]; above 200 µM on DNA ligase; above 200 µM in assay [4]; above 200 µM on DNA topoisomerase 1.

For the compound `O=C1Oc2cc(O)ccc2/C1=C\c1ccc(O)cc1` [ISOAUROSTATIN], the IC50 in assay [1] was above 400 µM; in assay [2], above 400 µM; in assay [3], above 400 µM; at DNA ligase, above 400 µM; in assay [4], 67 µM; at DNA topoisomerase 1 it was above 400 µM.

Consider `C=C1NC(=O)C(C)C(CCC(C)C(=O)/C=C/C(C)=C/CC(C)CCCCCCC)OC(=O)[C@H](CC(OS(=O)(=O)O)C(N)=O)NC(=O)[C@@H](C)CNC1=O` (some centres undefined) [TOPOSTATIN], for which the IC50 in assay [1] is 17 µM; in assay [2], above 250 µM; in assay [3], 7 µM; on DNA ligase, above 250 µM; in assay [4], 1 µM; at DNA topoisomerase 1 it was 47 µM.
